The source of these data is ChEMBL document CHEMBL3351463, “Methyl effect in azumamides provides insight into histone deacetylase inhibition by macrocycles” (J Med Chem, 2014).

Active and inactive are the calls of the source. No cut-off for these calls is given here.

As usually defined, the Ki is a dissociation constant, usually derived from enzyme kinetics or from competition with a known ligand. In general, inhibition refers to how much of the control response was suppressed. As a reminder, the GI50 is the concentration that inhibits growth by half. Low values mean greater sensitivity of the cells, high ones lower sensitivity of the cells.

One test deals with Histone deacetylase 1 (Homo sapiens, UniProt Q13547). The experiment in a line: Inhibition of human recombinant HDAC1 using [Ac-Leu-Gly-Lys(Ac)-AMC substrate incubated for 15 to 30 mins.
For another test, the system named is EB-3. The experiment in a line: Cytotoxic activity against human EB3 cells assessed as growth inhibition up to 25 uM after 3 days by MTT assay. The class given is functional, cell-based. In outline: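 EB-3 (EBV-infected human Burkitt's lymphoma) cells seeded at 2 × 10^4 per well in RPMI-1640 with 10% FCS and 1% penicillin/streptomycin, cultured overnight at 37 °C, 5% CO2, then given compound or DMSO vehicle. 2-fold dilution series from DMSO stocks; 3 days exposure. MTT added for 4 h, formazan dissolved in acidic 2-propanol, A570 minus 630 nm. Three experiments in duplicate.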
(Formazan colour is commonly taken as a measure of viable cells.)

The target in the next test is Histone deacetylase 3 (Homo sapiens, UniProt O15379). Briefly: Inhibition of human recombinant HDAC3 using [Ac-Leu-Gly-Lys(Ac)-AMC substrate incubated for 15 to 30 mins.
Test [1] concerns the target T1, Histone deacetylase 8 (Homo sapiens) (UniProt Q9BY41).
T1 sequence (whole entry): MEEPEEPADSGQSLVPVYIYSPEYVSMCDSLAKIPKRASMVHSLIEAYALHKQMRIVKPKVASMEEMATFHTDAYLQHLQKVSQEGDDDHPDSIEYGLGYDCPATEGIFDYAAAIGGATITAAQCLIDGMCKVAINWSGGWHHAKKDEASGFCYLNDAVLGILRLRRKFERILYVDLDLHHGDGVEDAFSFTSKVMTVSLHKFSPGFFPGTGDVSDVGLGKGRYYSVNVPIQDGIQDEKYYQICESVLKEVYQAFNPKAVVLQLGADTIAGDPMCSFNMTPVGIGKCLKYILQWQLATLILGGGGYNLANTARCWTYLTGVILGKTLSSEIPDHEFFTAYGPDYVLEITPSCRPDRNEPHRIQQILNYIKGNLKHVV
The experiment in a line: Inhibition of human recombinant HDAC8 at 20 uM using [Ac-Leu-Gly-Lys(Ac)-AMC substrate incubated for 15 to 30 mins. An outline of the steps: (§1)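 Recombinant human enzyme (HDAC6 2.4 ng/μL; HDAC8 0.2 ng/μL final) in pH 8.0 Tris buffer with BSA. Ac-Leu-Gly-Lys(Ac)-AMC substrate at 20 μM for HDAC6 and 200 μM for HDAC8. Incubated 30 min at 37 °C, then trypsin development 15–30 min at room temperature. Fluorescence read at ex 360/em 460 nm.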

The next test concerns the target T2, Histone deacetylase 8 (Homo sapiens, UniProt Q9BY41).
T2 sequence (Q9BY41 whole entry): T1 sequence (whole entry)
The experiment in a line: Inhibition of human recombinant HDAC8 using [Ac-Leu-Gly-Lys(Ac)-AMC substrate incubated for 15 to 30 mins.

In the next test the target is T3, Histone deacetylase 11 (Homo sapiens, UniProt Q96DB2).
T3 sequence (Q96DB2 whole entry): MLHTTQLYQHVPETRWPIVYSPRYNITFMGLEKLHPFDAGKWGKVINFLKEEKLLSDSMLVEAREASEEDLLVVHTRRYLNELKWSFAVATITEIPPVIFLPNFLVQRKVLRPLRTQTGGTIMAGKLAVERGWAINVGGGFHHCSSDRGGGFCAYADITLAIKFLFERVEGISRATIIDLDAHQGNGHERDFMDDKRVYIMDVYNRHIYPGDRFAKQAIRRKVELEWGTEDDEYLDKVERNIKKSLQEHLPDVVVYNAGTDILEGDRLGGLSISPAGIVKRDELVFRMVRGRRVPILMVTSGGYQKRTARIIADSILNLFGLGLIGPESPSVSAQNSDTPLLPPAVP
The experiment in a line: Inhibition of human recombinant HDAC11 using [Ac-Leu-Gly-Lys(Ac)-AMC substrate incubated for 15 to 30 mins.

For test [2], the target named is T4, Protein deacetylase HDAC6 (Homo sapiens) (UniProt Q9UBN7).
T4 sequence (whole entry): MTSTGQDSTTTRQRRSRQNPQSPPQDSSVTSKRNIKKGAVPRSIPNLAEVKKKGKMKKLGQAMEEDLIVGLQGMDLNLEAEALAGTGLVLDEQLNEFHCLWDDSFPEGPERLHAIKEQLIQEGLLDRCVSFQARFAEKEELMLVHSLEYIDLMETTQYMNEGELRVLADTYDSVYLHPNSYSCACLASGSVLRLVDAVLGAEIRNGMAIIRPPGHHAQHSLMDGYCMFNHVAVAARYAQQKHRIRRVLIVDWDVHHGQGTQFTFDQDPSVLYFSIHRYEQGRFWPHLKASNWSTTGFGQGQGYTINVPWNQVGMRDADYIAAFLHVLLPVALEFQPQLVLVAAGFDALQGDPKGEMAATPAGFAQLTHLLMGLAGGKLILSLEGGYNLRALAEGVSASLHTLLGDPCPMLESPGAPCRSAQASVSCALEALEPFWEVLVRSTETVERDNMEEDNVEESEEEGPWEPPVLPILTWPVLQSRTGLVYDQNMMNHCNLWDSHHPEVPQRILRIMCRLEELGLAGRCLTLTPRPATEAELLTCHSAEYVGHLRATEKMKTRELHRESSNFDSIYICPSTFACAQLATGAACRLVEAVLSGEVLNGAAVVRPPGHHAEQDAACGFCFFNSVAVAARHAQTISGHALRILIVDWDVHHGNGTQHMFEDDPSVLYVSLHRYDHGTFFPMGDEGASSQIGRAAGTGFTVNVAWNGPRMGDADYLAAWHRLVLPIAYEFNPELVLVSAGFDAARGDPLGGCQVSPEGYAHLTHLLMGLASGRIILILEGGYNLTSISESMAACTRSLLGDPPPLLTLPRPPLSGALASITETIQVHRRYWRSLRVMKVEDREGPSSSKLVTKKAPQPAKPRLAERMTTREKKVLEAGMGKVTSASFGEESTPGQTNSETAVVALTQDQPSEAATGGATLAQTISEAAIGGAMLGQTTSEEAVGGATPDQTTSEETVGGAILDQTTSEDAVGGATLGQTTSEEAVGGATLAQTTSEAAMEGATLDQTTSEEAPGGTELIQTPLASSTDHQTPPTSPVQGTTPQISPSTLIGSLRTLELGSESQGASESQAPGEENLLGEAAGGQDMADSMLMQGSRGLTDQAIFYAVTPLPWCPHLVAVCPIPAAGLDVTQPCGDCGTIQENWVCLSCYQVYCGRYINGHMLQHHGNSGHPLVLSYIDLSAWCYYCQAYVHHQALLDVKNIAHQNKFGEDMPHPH
Briefly: Inhibition of human recombinant HDAC6 at 20 uM using [Ac-Leu-Gly-Lys(Ac)-AMC substrate incubated for 15 to 30 mins. An outline of the steps: as §1

For test [3], the target named is T5, Protein deacetylase HDAC6 (Homo sapiens, UniProt Q9UBN7).
T5 sequence (Q9UBN7 whole entry): T4 sequence (whole entry)
The experiment in a line: Inhibition of human recombinant HDAC6 using [Ac-Leu-Gly-Lys(Ac)-AMC substrate incubated for 15 to 30 mins.

The target of test [4] is T6, Polyamine deacetylase HDAC10 (Homo sapiens, UniProt Q969S8).
T6 sequence (Q969S8 whole entry): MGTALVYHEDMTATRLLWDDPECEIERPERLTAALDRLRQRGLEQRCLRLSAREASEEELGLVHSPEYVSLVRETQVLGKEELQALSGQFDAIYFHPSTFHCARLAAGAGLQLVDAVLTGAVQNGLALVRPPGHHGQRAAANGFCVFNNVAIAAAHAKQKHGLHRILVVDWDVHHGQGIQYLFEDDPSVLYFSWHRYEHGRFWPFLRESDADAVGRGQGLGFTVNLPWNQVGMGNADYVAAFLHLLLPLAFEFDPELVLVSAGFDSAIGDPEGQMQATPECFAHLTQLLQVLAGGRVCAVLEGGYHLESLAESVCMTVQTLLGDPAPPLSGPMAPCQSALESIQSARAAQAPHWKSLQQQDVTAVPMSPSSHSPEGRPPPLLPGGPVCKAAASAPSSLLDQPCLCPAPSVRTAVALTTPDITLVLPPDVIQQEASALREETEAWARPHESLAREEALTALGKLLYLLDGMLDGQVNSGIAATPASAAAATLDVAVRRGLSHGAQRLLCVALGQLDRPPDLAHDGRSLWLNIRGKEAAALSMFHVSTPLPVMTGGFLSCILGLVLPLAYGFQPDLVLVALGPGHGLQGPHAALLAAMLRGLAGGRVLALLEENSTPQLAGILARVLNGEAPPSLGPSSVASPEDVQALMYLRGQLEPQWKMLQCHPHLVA
The experiment in a line: Inhibition of human recombinant HDAC10 using Ac-Arg-His-Lys(Ac)-Lys(Ac)-AMC substrate incubated for 15 to 30 mins.

A further test addresses Histone deacetylase 2 (Homo sapiens, UniProt Q92769). Briefly: Inhibition of human recombinant HDAC2 using [Ac-Leu-Gly-Lys(Ac)-AMC substrate incubated for 15 to 30 mins.
A short description of test [5]: Cytotoxic activity against human EB3 cells after 3 days by MTT assay. The class given is functional. The following applies: EB-3, 72 h. In outline:
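EBV-infected human Burkitt's lymphoma EB-3 cells seeded at 2 × 10^4 cells/well in RPMI-1640 with 10% FCS and 1% penicillin/streptomycin, cultured overnight at 37 °C, 5% CO2. Compounds added as 2-fold dilution series from DMSO stocks, top final concentration 50 or 100 μM; DMSO vehicle control. After 3 days, MTT added for 4 h. Formazan dissolved in acidic 2-propanol, A570 read minus A630. Three experiments in duplicate.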

Histone deacetylase 3, sequence (O15379 whole entry): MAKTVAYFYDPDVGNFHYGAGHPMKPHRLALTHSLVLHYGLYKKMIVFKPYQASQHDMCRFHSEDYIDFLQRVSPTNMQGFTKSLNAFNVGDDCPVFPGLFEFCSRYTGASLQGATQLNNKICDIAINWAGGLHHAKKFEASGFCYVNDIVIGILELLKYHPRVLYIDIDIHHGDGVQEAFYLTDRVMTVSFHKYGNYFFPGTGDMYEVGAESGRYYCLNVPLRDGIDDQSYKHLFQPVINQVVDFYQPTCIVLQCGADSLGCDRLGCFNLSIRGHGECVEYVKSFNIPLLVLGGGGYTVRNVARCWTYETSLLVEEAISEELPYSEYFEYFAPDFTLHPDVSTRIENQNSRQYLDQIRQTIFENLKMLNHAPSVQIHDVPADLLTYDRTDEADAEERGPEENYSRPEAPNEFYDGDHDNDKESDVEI
Histone deacetylase 1, sequence (Q13547 whole entry): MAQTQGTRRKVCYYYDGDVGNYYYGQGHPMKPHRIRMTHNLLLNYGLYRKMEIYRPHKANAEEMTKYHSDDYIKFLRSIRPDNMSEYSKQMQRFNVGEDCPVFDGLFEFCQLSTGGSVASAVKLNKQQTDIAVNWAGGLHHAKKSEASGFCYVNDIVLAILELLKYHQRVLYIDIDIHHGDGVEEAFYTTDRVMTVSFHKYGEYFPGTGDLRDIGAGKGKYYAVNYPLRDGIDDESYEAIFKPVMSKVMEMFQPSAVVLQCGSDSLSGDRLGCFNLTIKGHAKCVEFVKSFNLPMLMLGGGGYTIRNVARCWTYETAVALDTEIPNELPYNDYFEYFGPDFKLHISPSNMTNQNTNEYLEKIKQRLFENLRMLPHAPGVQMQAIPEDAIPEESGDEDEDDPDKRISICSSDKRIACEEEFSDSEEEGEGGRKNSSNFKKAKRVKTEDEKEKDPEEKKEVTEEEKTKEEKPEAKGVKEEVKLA
Histone deacetylase 2, sequence (Q92769 whole entry): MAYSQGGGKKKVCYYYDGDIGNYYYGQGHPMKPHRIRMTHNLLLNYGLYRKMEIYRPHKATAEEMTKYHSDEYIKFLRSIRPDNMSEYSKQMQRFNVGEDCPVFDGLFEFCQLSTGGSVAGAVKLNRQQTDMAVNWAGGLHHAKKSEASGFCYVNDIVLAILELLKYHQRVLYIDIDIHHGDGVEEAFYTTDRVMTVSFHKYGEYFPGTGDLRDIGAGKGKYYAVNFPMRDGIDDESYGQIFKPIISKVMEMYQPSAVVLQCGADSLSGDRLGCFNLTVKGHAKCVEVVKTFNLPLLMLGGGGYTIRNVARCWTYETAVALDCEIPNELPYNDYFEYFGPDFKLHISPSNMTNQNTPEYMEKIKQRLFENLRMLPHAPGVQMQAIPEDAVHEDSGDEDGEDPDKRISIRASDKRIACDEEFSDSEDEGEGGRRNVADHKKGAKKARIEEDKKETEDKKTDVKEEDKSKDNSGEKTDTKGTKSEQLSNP

As for `CC(C)[C@H]1NC(=O)C[C@@H](C/C=C\CCC(=O)O)NC(=O)[C@@H](Cc2ccccc2)NC(=O)[C@@H](C)NC1=O`, the Ki on Histone deacetylase 1 is 600 nM; on Histone deacetylase 3, 800 nM; at Histone deacetylase 8 it was “Not Active”; at Histone deacetylase 11, 1500 nM; in test [3], “Not Active”; in test [4], 700 nM. For the same compound, the Ki at Histone deacetylase 2 came to 900 nM. Besides, the “growth inhibition (GI)” value with EB-3 was “inactive”. Further, the inhibition in test [1] and in [2] was under 50% throughout.
`CCC(=O)CCCCC[C@@H]1NC(=O)[C@H]2CCCCN2C(=O)[C@H]([C@@H](C)CC)NC(=O)[C@H](Cc2cn(OC)c3ccccc23)NC1=O` [APICIDIN] showed a GI50 in test [5] of 800 nM.
